Screening results: PubChem, several laboratories
M1 agonist = activates the M1 muscarinic receptor; actives 3% (n = 64,000); CHO-M1 cells, Fluo-4 calcium fluorescence, agonist mode; active compounds read high; AID 626; B-score at 10 µM;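 active = fluorescence rise, raw or as B-score row- and column-corrected plate score, outside the 99.7% band of its plate's samples, either direction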
SF-1 act = SF-1 (human) activation | Q13285 | CHO-K1 Gal4-SF-1 LBD luciferase reporter; % increase over DMSO SF-1-specific signal | activation, % at 10 µM | actives 1.9% (n = 65,000);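 active = activation above the mean activation of all tested compounds plus 3 SD, cut at about 50% in these data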
Target sequence (Q13285 whole entry, looked up, the tested form may be a part): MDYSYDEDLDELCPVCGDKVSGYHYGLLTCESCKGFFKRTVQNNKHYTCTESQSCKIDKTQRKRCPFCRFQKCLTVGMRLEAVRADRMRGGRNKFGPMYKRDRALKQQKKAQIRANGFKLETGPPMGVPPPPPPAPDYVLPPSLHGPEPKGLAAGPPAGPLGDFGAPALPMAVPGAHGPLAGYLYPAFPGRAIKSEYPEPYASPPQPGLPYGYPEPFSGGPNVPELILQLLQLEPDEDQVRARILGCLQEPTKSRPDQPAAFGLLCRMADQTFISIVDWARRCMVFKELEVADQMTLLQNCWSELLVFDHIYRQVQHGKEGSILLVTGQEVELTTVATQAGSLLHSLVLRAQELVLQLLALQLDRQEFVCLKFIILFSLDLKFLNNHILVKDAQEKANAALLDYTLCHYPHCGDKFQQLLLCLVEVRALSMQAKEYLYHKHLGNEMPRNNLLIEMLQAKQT
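Material: CHO-K1 cells with Gal4–hSF-1 LBD chimera plus Gal4-driven luciferase / Input: 4,000 CHO-K1 cells per well / Incubation: compound exposure 20 h at 37 °C / Signal: luminescence read 15 min after SteadyLite luciferase reagent, after room-temperature equilibration / Read-out: percent activation versus DMSO / Benchmarks: DMSO negative control and −SF1 background wells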
MT1-MMP txn act = MT1-MMP promoter transcription activation; actives 0.16% (n = 86,000); AID 750; HT1080 MT1-MMP promoter luciferase reporter, luminescence, overnight; active compounds read high; activation factor at 10 µM;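 active = activation factor of at least 2 for MT1-MMP transcription at 10 µM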
M1 antagonist = antagonists of rat M1 muscarinic receptor; P08482; CHO-M1 cells, Fluo-4 calcium, ACh EC80 antagonist mode; active compounds read low; B-score at 10 µM; actives 3.4% (n = 64,000); AID 628;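 active = calcium fluorescence response, raw or row-and-column corrected B-score, differing from the plate sample mean either way at a set confidence level, mostly lower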
RORa activator = RORA (human) activation | activation, % at 10 µM | actives 1.5% (n = 65,000) | P35398 | CHO-K1 Gal4-RORA LBD luciferase reporter, luminescence; percent increase over mock-subtracted basal signal;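 active = activation above the mean of all tested compounds plus 3 SD, cut at about 49% in these data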
M1 agonist conf = confirmation of rat M1 muscarinic receptor agonists; shares compounds with M1 agonist; CHO-M1 cells, Fluo-4 calcium fluorescence, agonist mode; actives lie on both sides; fluorescence change (max-min) at 10 µM; actives 19% (n = 1,700); AID 1488;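 active = fluorescence change differs from the solvent-only DMSO control mean at a set confidence level in both duplicate runs; inconclusive = differs from solvent-only control mean in just one of two runs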;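 note: an EC20 dose of acetylcholine follows compound addition during the same imaging run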
M4 ag counter = activates rat M4 receptor in counter-screen for M1 agonists; CHO M4/Gqi5 cells, Fluo-4 calcium fluorescence, agonist mode; actives lie on both sides; shares compounds with M1 agonist; actives 9% (n = 1,700); fluorescence change (max-min) at 10 µM;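 active = fluorescence change differing from the plate's solvent-only control wells at 99.7% confidence in both duplicates, whether higher or lower; inconclusive = differs from solvent controls in only one of two duplicates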
Of the large screens only hits and unclear results are named; the others gave an inactive call (follow-up assays come after a bar, where shown). An excerpt weighted towards active compounds, which were near 6.3% of everything screened.

O=C(C1CC(c2ccc(F)cc2)=NO1)N1CCN(c2ccccc2)CC1 (configuration not stated)	none
COc1ccc(CC(C(=O)Nc2cc(C)ccc2C)/C(N)=N/O)cc1 (configuration not stated)	M1 agonist 2.43 | M1 agonist conf inconclusive | M4 ag counter inactive
COC(=O)C(C)Sc1nnc(Cc2cc(=O)[nH]c(=O)[nH]2)n1-c1ccc(OC)cc1 (configuration not stated)	none
CCN(CC)CCOC(=O)c1cccc(Cl)c1	none
COc1ccc(-c2c3c(=O)n(C)c(=O)n(C)c3cn2C2CCCCC2)cc1	none
CCOC(=O)C(CC)Sc1nc(-c2ccc(OC)cc2)nc2c1c(=O)n(C)c(=O)n2C (configuration not stated)	none
COc1ccccc1CCn1cnc2c3cc(C)ccc3n(C)c2c1=O	M1 agonist 1.82 | M1 agonist conf inconclusive | M4 ag counter inactive
CCn1cc(C(=O)Nc2ccc(NC(=O)c3ccco3)cc2)c(=O)c2ccc(C)nc21	none
CCN(CC)CCCN1C(=O)c2oc3ccccc3c(=O)c2C1c1cccs1 (configuration not stated)	none (no result: M1 agonist, SF-1 act, M1 antagonist, RORa activator)
CC(=O)N=c1cccc(NC(C)=O)n1O	none
Cc1cc(OCC(=O)Nc2ccc(S(=O)(=O)N3CCN(C)CC3)cc2)ccc1Cl	none (no result: M1 agonist, SF-1 act, M1 antagonist, RORa activator)
COc1ccc(CCNC(=O)c2cnn3cccnc23)cc1OC	none
CCN1C(=S)SC(=O)C1=C1C=C(C)N(CCO)C(C)=C1	none
COc1cccc(NC=C2C(=O)OC3(CCCCC3)OC2=O)c1	M1 agonist 2.73 | M1 agonist conf inactive | M4 ag counter inactive
CCOC(=O)C1CCCN(C/C(O)=C(\C#N)c2nc(-c3ccc(Cl)cc3)cs2)C1 (configuration not stated)	M1 agonist 21.2 | M1 agonist conf inconclusive | M4 ag counter inactive
O=C(CN(C(=O)CNC(=O)c1ccco1)c1ccc(Cl)c(Cl)c1)NC1CCCCC1	none
Cc1n[nH]c(C)c1N1C(=O)c2cccc3c(N4CCCCCC4)ccc(c23)C1=O	M1 agonist 451, M1 antagonist -13.7 (no result: MT1-MMP txn act) | M1 agonist conf 2972 | M4 ag counter 2513
COc1ccccc1C(=O)Nc1cccc(-c2cn3ccsc3n2)c1	M1 agonist 4.69 | M1 agonist conf inconclusive | M4 ag counter inactive
Cc1ccsc1C1C=C(c2cccc(Br)c2)Nc2ncnn21 (configuration not stated)	M1 agonist 33.6 | M1 agonist conf 836 | M4 ag counter 793
CC1CCc2cc(F)ccc2N1C(=O)c1ccc2c(c1)OCO2 (configuration not stated)	none
CCOCCOCCC(C(=O)OCC)P(=O)(c1ccccc1)c1ccccc1 (configuration not stated)	none (no result: M1 agonist, SF-1 act, M1 antagonist, RORa activator)
CCn1cnc2cc(NCc3ccncc3)ccc21	none
CCc1ccc(C(=O)N2CCCC2)s1	none
Cn1c(SCCS(=O)(=O)c2ccc(Cl)cc2)nnc1-c1ccccc1	none
CCN1CC=C2C(C#N)=C(N)C(C#N)(C#N)[C@H](c3cccc(OC)c3OC)[C@H]2C1	M1 agonist 271 | M1 agonist conf 307 | M4 ag counter inconclusive
Cc1ccc(NC(=O)C2CCN(S(=O)(=O)c3c(C)n[nH]c3C)CC2)nc1	none
CCOCCOC(=O)c1[nH]c2c(c1C)C(=O)CC(c1ccc(N(C)C)cc1)C2 (configuration not stated)	none
CC1CCCCC1NC(=O)CSc1nnc(CN2CCOCC2)n1C (configuration not stated)	M1 agonist 12.5 | M1 agonist conf inactive | M4 ag counter inactive
CCOC(=O)C1CCCN(CC(O)COc2ccc(OC)cc2C(C)(C)C)C1 (configuration not stated)	M1 agonist 19.8, M1 antagonist -6.72 | M1 agonist conf 335 | M4 ag counter inactive
O=C(CCNS(=O)(=O)c1cccc2nsnc12)NC1CCN(Cc2ccccc2)CC1	none
CCCCC1CCC(C(=O)Nc2c(C)n(C)n(-c3ccccc3)c2=O)CC1 (configuration not stated)	none
Cc1ccc(C(=O)N2CCN(S(C)(=O)=O)C2)cc1	M1 agonist 4.01 | M1 agonist conf inconclusive | M4 ag counter inactive
CCc1nc(C)cn1S(=O)(=O)c1cc(C)c(OC)cc1C	M1 agonist -3.74 | M1 agonist conf inconclusive | M4 ag counter inconclusive
CCc1c2c(nc3c(C(C)C)cccc13)-c1cccc(=O)n1C2	none (no result: M1 agonist, SF-1 act, M1 antagonist, RORa activator)
CCOC(=O)c1ccc(NC(=O)c2cc3ccccc3o2)cc1	none (no result: M1 agonist, M1 antagonist)
Cc1cccc(N=c2oc3cc(O)ccc3cc2C(N)=O)c1	M1 agonist 5.4 | M1 agonist conf inactive | M4 ag counter inactive
CCOC(=O)COc1ccc(S(=O)(=O)NCc2ccncc2)cc1	M1 agonist 7.56 | M1 agonist conf inactive | M4 ag counter inconclusive
CC(=O)N1CCC(N(CCCOC(C)C)C(=O)Nc2ccc(C)c(C)c2)CC1	none (no result: M1 agonist, SF-1 act, M1 antagonist, RORa activator)
CN1CC=C2C(C#N)=C(N)C(C#N)(C#N)C(CCc3ccccc3)C2C1 (configuration not stated)	M1 agonist 18.3 | M1 agonist conf 90.7 | M4 ag counter inactive
CC(=O)N1CC=CC1(CC(C)C)C(=O)NCC1CC1 (configuration not stated)	none (no result: M1 agonist, SF-1 act, M1 antagonist, RORa activator)
COc1ccc(Br)cc1C(=O)Nc1cc(C)cc(C)c1	none (no result: M1 agonist, SF-1 act, M1 antagonist, RORa activator)
COc1ccc(-n2c(C)cc(C(=O)COC(=O)Cn3cnc4ccccc43)c2C)cc1	M1 agonist 5.49, M1 antagonist -3.36 | M1 agonist conf inconclusive | M4 ag counter inactive
O=C(Nc1ccc(F)cc1)N(Cc1ccco1)Cc1cc2cc3c(cc2[nH]c1=O)OCO3	M1 agonist -2.47 | M1 agonist conf inactive | M4 ag counter inactive
COC(=O)c1ccc(C(/C=C/[C@@H](C)C(=O)NCc2ccc(C)o2)NC(=O)OCc2ccccc2)cc1 (some centres not stated)	none (no result: M1 agonist, SF-1 act, M1 antagonist, RORa activator)
CC(=O)c1c(C)n(CC(=O)NCc2ccc3c(c2)OCO3)c2ccccc12	M1 agonist 3.37 | M1 agonist conf inconclusive | M4 ag counter inactive
COc1ccccc1N1CCN(S(=O)(=O)c2cccc(F)c2)CC1	none
Cc1ccc2[nH]c(=O)c(CN(CCc3ccccc3)C(=O)N3CCOCC3)cc2c1	M1 agonist 14.3 | M1 agonist conf inactive | M4 ag counter inconclusive
CCOC(=O)N1CC=C2C(C#N)=C(N)C(C#N)(C#N)[C@H](c3ccc(OC(C)C)c(OCC)c3)[C@H]2C1	none
CN(C)c1nc(SCCOC(=O)COc2ccc(Cl)cc2Cl)nc(N(C)C)n1	M1 agonist 1.97 | M1 agonist conf inactive | M4 ag counter inconclusive
CC1(C)C(=O)Nc2ccccc2N1C(=O)COC(=O)c1ccc(Cl)c(S(=O)(=O)NCc2ccccc2)c1	none (no result: M1 agonist, SF-1 act, M1 antagonist, RORa activator)
COc1cccc(C2C3CN(C)CC=C3C(C#N)=C(N)C2(C#N)C#N)c1OC (configuration not stated)	M1 agonist 87 | M1 agonist conf 651 | M4 ag counter 605
